Source: ChEMBL document CHEMBL3779886, “Cassane Diterpenoids from the Pericarps of Caesalpinia bonduc” (J Nat Prod, 2016)
Activity calls are given as the source filed them.

Legend:
Assay type in all cases: functional, cell-based
SH-SY5Y [1] = experiment: Neuroprotective activity against H2O2-induced toxicity in human SH-SY5Y cells assessed as cell viability at 1 to 10 uM pretreated for 2 hrs followed by H2O2 addition measured after 24 hrs by MTT assay
In short: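 High-passage SH-SY5Y cells (ATCC), 37 °C, 5% CO2. Pretreatment for 2 h with compound at 1 or 10 μM, or N-acetylcysteine 300 μM, then 100 μM H2O2 for 24 h. Viability by MTT (0.5 mg/mL final, 4 h, 37 °C), DMSO solubilization, absorbance 490 nm. Means ± SD, one-way ANOVA, p < 0.05.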

SH-SY5Y [2] = experiment: Neuroprotective activity against amyloid beta(25 to 35)-induced toxicity in human SH-SY5Y cells assessed as cell viability at 1 to 10 uM pretreated for 2 hrs followed by protein addition measured after 24 hrs by MTT assay
In short: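 Cells: high-passage SH-SY5Y (ATCC), 37 °C, 5% CO2. 2 h pretreatment with compound at 1 or 10 μM, or EGCG 10 μM, then 10 μM Aβ25−35 for 24 h with compound still present. MTT at 0.5 mg/mL final for 4 h, 37 °C; DMSO dissolution; read at 490 nm. Means ± SD, one-way ANOVA, p < 0.05.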

SH-SY5Y [3] = experiment: Neuroprotective activity against OGD-induced toxicity in human SH-SY5Y cells assessed as cell viability at 1 to 10 uM pretreated for 2 hrs followed by OGD induction for 1 hr measured after 24 hrs by MTT assay
In short: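 SH-SY5Y cells (high passage, ATCC) kept at 37 °C, 5% CO2. Pretreated with compound for 2 h, then OGD exposure (1 mg/mL as printed) for 1 h, followed by 24 h normal culture. Glucose-fed cells under normal conditions served as controls. MTT 0.5 mg/mL final, 4 h, 37 °C; DMSO; A490. Means ± SD, one-way ANOVA.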

Measured: Activity

COC(=O)[C@@H]1c2ccoc2C[C@H]2[C@H]1[C@@H](O)[C@H](OC(C)=O)[C@@]1(O)C(C)(C)CCC(=O)[C@]21C
inactive: all assays above

COC(=O)[C@@H]1c2ccoc2C[C@H]2[C@H]1[C@@H](OC(C)=O)[C@H](O)[C@@]1(O)C(C)(C)CCC(=O)[C@]21C
inactive: all assays above

CC(=O)O[C@@H]1[C@@H]2[C@H](Cc3occc3[C@@]2(C)O)[C@@]2(C)[C@@H](OC(C)=O)CC(C)=C(C)[C@]2(O)[C@H]1OC(C)=O
inactive: all assays above

C=C1c2ccoc2C[C@H]2[C@H]1[C@@H](OC(C)=O)[C@H](OC(C)=O)[C@@]1(O)C(C)(C)CCC(=O)[C@]21C
inactive: all assays above

COC(=O)[C@@H]1c2ccoc2C[C@H]2[C@H]1[C@@H](O)[C@H](OC(C)=O)[C@@]1(O)C(C)(C)CC[C@H](O)[C@]21C
inactive: all assays above

COC(=O)[C@@H]1c2ccoc2C[C@H]2[C@H]1[C@@H](OC(C)=O)[C@H](OC(C)=O)[C@@]1(O)C(C)(C)CCC[C@]21C
inactive: all assays above

C=C1c2ccoc2C[C@H]2[C@H]1CC[C@@]1(O)C(C)(C)[C@H](OC(C)=O)[C@H](OC(C)=O)[C@H](OC(C)=O)[C@]21C
inactive: all assays above

COC(=O)[C@@H]1c2ccoc2C[C@H]2[C@H]1[C@@H](OC(C)=O)[C@H](OC(C)=O)[C@@]1(O)C(C)(C)CC[C@H](O)[C@]21C
inactive: all assays above

CC(=O)O[C@@H]1[C@@H]2[C@H](Cc3occc3[C@@]2(C)O)[C@@]2(C)[C@@H](OC(C)=O)C[C@H](C)[C@@]3(C)O[C@@]23[C@H]1OC(C)=O
inactive: all assays above
